Data as given in paper PMC4026406 (Drug Design, Development and Therapy, 2014).
Converted amounts (≈) assume the structure as drawn. Values belong to the compound of their own block, whether it stands above or below them.

Columns and labels:
[1] = tested on: Bacillus subtilis IFO 3007; test: Determination of MIC; assay type: cell-based; conditions: IFO3007, 24 h, read-out: MIC BS
Summary of the method: (§1)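 Broth two-fold dilution against IFO strains. Test compound and reference agents were dissolved in DMSO at 128 μg/mL and diluted two-fold from 128 to 0.5 μg/mL. Wells were inoculated with organism suspensions at 10^6 CFU/mL and incubated at 36°C for 24 h.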

[2] = tested on: Escherichia coli IFO 3301; test: Agar disc diffusion, growth inhibition zone; assay type: cell-based; conditions: IFO3301, 24 h, read-out: Diameter of growth inhibition zone EC
Summary of the method: (§2)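 Filter paper discs (8 mm) were loaded with test compound in DMSO at 200 μg/disc, with gentamicin, ampicillin trihydrate and clotrimazole discs at 100 μg/disc. Discs were placed on Müller–Hinton agar plates previously inoculated with IFO strains and incubated at 37°C. Inhibition zone diameters were read after 24 h for bacteria and 48 h for C. albicans.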

normal albino mice = test: Oral acute toxicity; assay type: in vivo; conditions: oral, mice; for LD16 / LD84: mortality at 24 hours
Summary of the method: (§3)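 Albino mice of either sex were dosed in six groups of six. Test compound was given by oral intubation as fresh suspensions (1–12%) in 0.5% aqueous CMC at 250, 500, 750, 1,000, 1,250 and 1,500 mg/kg. Mortality was recorded at 24 h, and LD16, LD50 and LD84 were calculated.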

Oral acute toxicity = assay type: in vivo, mice; conditions: both, albino, mouse, in vivo, po
Summary of the method: as §3

[3] = tested on: Staphylococcus aureus IFO 3060; test: Determination of MIC; assay type: cell-based; conditions: IFO3060, 24 h, read-out: MIC SA
Summary of the method: as §1

[4] = tested on: carrageenan-induced paw edema; test: Carrageenan-induced paw edema method in rats; assay type: in vivo, Sprague Dawley rats; conditions: for anti-inflammatory potency ratio relative to indomethacin: 40 mg/kg versus indomethacin
Summary of the method: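 Male Sprague Dawley rats (140–190 g, 20–23°C, 2-day acclimatisation) were used in groups of five. Test compound (20 or 40 mg/kg) or indomethacin (5 mg/kg) was given i.p. in 1 mL 0.5% aqueous CMC. One hour later, 0.1 mL 1% carrageenan in saline went into the right hind paw, with saline in the left. Paw volume was measured by water plethysmometer at 4 h. Protection was calculated versus vehicle control and reported as mean ± SEM, Student's t-test.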

[5] = tested on: Candida albicans IFO 0583; test: Agar disc diffusion, growth inhibition zone; assay type: cell-based; conditions: for inhibitory activity against C. albicans (in words): 200 μg/disc, compared with clotrimazole
Summary of the method: as §2

[6] = tested on: Candida albicans IFO 0583; test: Determination of MIC; assay type: cell-based; conditions: IFO0583, read-out: MIC CA
Summary of the method: as §1

[7] = tested on: Escherichia coli IFO 3301; test: Determination of MIC; assay type: cell-based; conditions: IFO3301, 24 h, read-out: MIC EC
Summary of the method: as §1

[8] = tested on: Pseudomonas aeruginosa IFO 3448; test: Determination of MIC; assay type: cell-based; conditions: IFO3448, 24 h, read-out: MIC PA
Summary of the method: as §1

[9] = tested on: Micrococcus luteus IFO 3232; test: Determination of MIC; assay type: cell-based; conditions: IFO3232, 24 h, read-out: MIC ML
Summary of the method: as §1

[10] = Candida albicans, IFO0583, 48 h, read-out: Diameter of growth inhibition zone CA

SMILES: CCOC(=O)CSc1nnc(C23CC4CC(CC(C4)C2)C3)n1-c1ccccc1 [Compound 13, Ethyl 2-[5-(1-adamantyl)-4-phenyl-1,2,4-triazol-3-ylsulfanyl]acetate]
- MIC [1]: 16 µg/mL (≈ 40.2 µM)
- zone of inhibition at 200 µg/disc [2]: < 10 mm
- LD50 as percent of that of indomethacin (normal albino mice): 5.41%
- LD16 (normal albino mice): 499 mg/kg
- LD84 (normal albino mice): 1,435 mg/kg
- LD50 at 24 h (Oral acute toxicity): 924 mg/kg
- MIC [3]: 4 µg/mL (≈ 10.1 µM)
- anti-inflammatory potency ratio relative to indomethacin [4]: about 15%
- inhibitory activity against C. albicans (in words) [5]: marginal activity
- zone of inhibition at 200 µg/disc [5, 10]: 12 mm

SMILES: COCCSc1nnc(C23CC4CC(CC(C4)C2)C3)n1-c1ccccc1 [Compound 11, 5-(1-Adamantyl)-3-[(2-methoxyethyl)sulfanyl]-4-phenyl-1,2,4-triazole]
- zone of inhibition at 200 µg/disc [2]: < 10 mm
- reduction in edema at both dose levels ([4]; 20 and 40 mg/kg intraperitoneal, rats): did not show any significant anti-inflammatory activity
- zone of inhibition at 200 µg/disc [5, 10]: < 10 mm

SMILES: CN(C)CCSc1nnc(C23CC4CC(CC(C4)C2)C3)n1C [Compound 9a, 2-{[5-(Adamantan-1-yl)-4-methyl-4H-1,2,4-triazol-3-yl]sulfanyl}-N,N-dimethyl-ethanamine]
- zone of inhibition at 200 µg/disc [2]: < 10 mm
- zone of inhibition at 200 µg/disc [5, 10]: < 10 mm

- MIC [1]: 16 µg/mL (≈ 33.2 µM)
SMILES: CCOC(=O)N1CCN(Cn2nc(C34CC5CC(CC(C5)C3)C4)n(-c3ccccc3)c2=S)CC1 [Compound 6b, Ethyl 4-{[3-(adamantan-1-yl)-4-phenyl-5-sulfanylidene-4,5-dihydro-1H-1,2,4-triazol-1-yl]methyl}piperazine-1-carboxylate]
- zone of inhibition at 200 µg/disc [2]: < 10 mm
- zone of inhibition at 200 µg/disc [5, 10]: < 10 mm

- MIC [6]: 2 µg/mL (≈ 5.8 µM)
SMILES: Clc1ccccc1C(c1ccccc1)(c1ccccc1)n1ccnc1 [Clotrimazole, clotrimazole, reference compound]
- zone of inhibition at 100 µg/disc [5, 10]: 21 mm

SMILES: O=C(O)CSc1nnc(C23CC4CC(CC(C4)C2)C3)n1-c1ccccc1 [Compound 14, 2-[5-(1-Adamantyl)-4-phenyl-1,2,4-triazol-3-ylsulfanyl]acetic acid]
- zone of inhibition at 200 µg/disc [2]: < 10 mm
- LD50 as percent of that of indomethacin (normal albino mice): 9.03%
- LD16 (normal albino mice): 295 mg/kg
- LD84 (normal albino mice): 1,338 mg/kg
- LD50 at 24 h (Oral acute toxicity): 554 mg/kg
- MIC [3]: 8 µg/mL (≈ 21.7 µM)
- anti-inflammatory potency ratio relative to indomethacin [4]: about 15%
- inhibitory activity against C. albicans (in words) [5]: marginal activity
- zone of inhibition at 200 µg/disc [5, 10]: 12 mm

- MIC [1]: 2 µg/mL (≈ 4.19 µM)
- MIC [7]: 0.5 µg/mL (≈ 1.05 µM)
- MIC [8]: 1 µg/mL (≈ 2.09 µM)
- MIC [9]: 2 µg/mL (≈ 4.19 µM)
- MIC [3]: 2 µg/mL (≈ 4.19 µM)
SMILES: CNC(C)C1CCC(N)C(OC2C(N)CC(N)C(OC3OCC(C)(O)C(NC)C3O)C2O)O1 (centres unmarked) [Gentamicin, gentamicin, reference compound]
- zone of inhibition at 100 µg/disc [2]: 20 mm

- MIC [1]: 0.5 µg/mL (≈ 1.43 µM)
- MIC [7]: 2 µg/mL (≈ 5.72 µM)
- MIC [8]: 2 µg/mL (≈ 5.72 µM)
- MIC [9]: 2 µg/mL (≈ 5.72 µM)
- MIC [3]: 2 µg/mL (≈ 5.72 µM)
SMILES: CC1(C)S[C@@H]2[C@H](NC(=O)[C@H](N)c3ccccc3)C(=O)N2[C@H]1C(=O)O [Ampicillin, ampicillin, reference compound]
- zone of inhibition at 100 µg/disc [2]: 17 mm
